Among the data in ChEMBL document CHEMBL1150387, “Development and experimental validation of a docking strategy for the generation of kinase-targeted libraries” (J Med Chem, 2008) are inhibition values, retold here.

Assay [1] is described as follows: Inhibition of IRK at 10 uM by HTRF assay relative to control. Put shortly: (§1)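 HTRF kinase assay, one panel of kinases. Inhibitor stock 50 µM in 100% DMSO; tested at 10 µM. ATP and substrate at final levels near Km. Final buffer: 50 mM Hepes/NaOH pH 7.4, 40 µM Na3VO4, 0.005% Tween-20, 1 mM DTT, MnCl2 or MgCl2 at kinase-dependent levels. Started by adding ATP/substrate. Reaction run at room temperature, time varied by kinase. Detection mix in 50 mM Hepes pH 7.4, 0.1% BSA, 150 mM KF, incubated ≥1 h at room temperature. Activity expressed as % of uninhibited control; n=2.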
For orientation: TR-FRET usually uses a lanthanide donor and a delayed reading to cut background.

Assay [2] addresses Vascular endothelial growth factor receptor 1 (Homo sapiens) (UniProt P17948). The experiment in a line: Inhibition of FLT1 at 10 uM by HTRF assay relative to control. The procedure, abridged: as §1
The target of assay [3] is Epidermal growth factor receptor (Homo sapiens) (UniProt P00533). The experiment in a line: Inhibition of EGFR at 10 uM by HTRF assay relative to control. The procedure, abridged: as §1
Sequence of Epidermal growth factor receptor (Homo sapiens) (P00533 whole entry): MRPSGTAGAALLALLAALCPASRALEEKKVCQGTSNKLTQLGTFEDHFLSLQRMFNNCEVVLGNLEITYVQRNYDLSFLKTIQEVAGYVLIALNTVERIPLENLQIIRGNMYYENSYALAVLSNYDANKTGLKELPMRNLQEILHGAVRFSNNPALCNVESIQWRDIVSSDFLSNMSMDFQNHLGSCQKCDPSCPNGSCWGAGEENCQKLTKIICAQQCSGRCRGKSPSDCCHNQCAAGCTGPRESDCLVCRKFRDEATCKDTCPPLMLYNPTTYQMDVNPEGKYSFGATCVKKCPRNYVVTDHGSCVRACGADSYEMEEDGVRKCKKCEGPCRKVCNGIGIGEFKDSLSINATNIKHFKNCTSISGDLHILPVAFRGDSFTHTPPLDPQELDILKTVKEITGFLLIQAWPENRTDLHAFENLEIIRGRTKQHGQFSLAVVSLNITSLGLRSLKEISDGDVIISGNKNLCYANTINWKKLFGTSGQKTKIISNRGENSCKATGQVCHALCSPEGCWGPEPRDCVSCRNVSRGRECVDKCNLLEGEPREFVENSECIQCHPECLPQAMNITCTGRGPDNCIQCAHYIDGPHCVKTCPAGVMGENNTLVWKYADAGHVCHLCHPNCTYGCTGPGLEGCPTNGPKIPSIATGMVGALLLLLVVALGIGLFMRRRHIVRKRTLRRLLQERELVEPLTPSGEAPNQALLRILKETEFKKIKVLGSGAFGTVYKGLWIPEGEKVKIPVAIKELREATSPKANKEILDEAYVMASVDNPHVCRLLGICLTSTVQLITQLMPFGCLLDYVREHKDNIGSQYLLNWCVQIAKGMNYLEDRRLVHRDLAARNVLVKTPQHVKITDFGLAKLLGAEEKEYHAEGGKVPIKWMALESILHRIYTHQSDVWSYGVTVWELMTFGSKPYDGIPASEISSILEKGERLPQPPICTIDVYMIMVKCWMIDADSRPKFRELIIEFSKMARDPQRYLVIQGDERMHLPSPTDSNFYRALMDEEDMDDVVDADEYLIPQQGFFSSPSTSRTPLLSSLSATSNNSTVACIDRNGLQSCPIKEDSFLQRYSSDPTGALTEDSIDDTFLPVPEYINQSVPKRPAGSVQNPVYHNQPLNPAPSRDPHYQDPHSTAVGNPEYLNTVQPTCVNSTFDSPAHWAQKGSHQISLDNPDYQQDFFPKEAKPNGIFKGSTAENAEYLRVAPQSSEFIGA
For assay [4], the target named is T1, Mitogen-activated protein kinase 12 (Homo sapiens) (UniProt P53778).
T1 sequence (whole entry): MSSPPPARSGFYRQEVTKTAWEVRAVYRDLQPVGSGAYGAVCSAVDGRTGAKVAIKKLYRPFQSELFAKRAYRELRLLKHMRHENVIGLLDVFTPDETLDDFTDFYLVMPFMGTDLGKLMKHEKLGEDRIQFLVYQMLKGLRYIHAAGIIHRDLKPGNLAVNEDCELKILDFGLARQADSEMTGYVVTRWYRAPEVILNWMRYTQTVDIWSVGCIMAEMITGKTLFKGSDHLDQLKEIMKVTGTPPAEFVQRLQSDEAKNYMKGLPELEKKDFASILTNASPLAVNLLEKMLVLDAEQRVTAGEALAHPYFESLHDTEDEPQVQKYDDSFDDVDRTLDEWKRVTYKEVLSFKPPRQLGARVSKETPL
The experiment in a line: Inhibition of p38-gamma at 10 uM by HTRF assay relative to control. Put shortly:
as §1

Assay [5] addresses Mitogen-activated protein kinase 14 (Homo sapiens) (UniProt Q16539). The experiment in a line: Inhibition of p38alpha at 10 uM by HTRF assay relative to control. Put shortly: as §1
Assay [6] has as its target Mitogen-activated protein kinase 9 (Homo sapiens) (UniProt P45984). The experiment in a line: Inhibition of JNK2 at 10 uM by HTRF assay relative to control. The procedure, abridged: as §1
Assay [7] concerns the target Cyclin-dependent kinase 2 (Homo sapiens) (UniProt P24941). The experiment in a line: Inhibition of CDK2 at 10 uM by HTRF assay relative to control. Put shortly: as §1
Assay [8] has as its target T2, Calcium/calmodulin-dependent protein kinase type IV (Homo sapiens) (UniProt Q16566).
T2 sequence (whole entry): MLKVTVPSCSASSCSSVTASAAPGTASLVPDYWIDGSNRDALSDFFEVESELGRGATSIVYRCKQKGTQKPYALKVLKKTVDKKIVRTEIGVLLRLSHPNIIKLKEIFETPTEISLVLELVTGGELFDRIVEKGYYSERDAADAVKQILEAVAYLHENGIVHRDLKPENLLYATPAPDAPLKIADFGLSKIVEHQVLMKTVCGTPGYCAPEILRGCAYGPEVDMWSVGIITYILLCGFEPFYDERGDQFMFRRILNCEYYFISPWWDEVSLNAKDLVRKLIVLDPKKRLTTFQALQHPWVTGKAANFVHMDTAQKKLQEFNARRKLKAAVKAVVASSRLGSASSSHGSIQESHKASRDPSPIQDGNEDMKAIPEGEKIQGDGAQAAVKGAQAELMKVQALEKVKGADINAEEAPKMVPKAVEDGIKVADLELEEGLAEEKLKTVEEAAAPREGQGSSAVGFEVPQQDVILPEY
The assay can be described thus: Inhibition of CaMK4 at 10 uM by HTRF assay relative to control. Put shortly:
as §1

Assay [9] addresses Proto-oncogene tyrosine-protein kinase Src (Homo sapiens) (UniProt P12931). The assay can be described thus: Inhibition of Src at 10 uM by HTRF assay relative to control. The procedure, abridged:
as §1

Assay [10] deals with T3, Tyrosine-protein kinase JAK3 (Homo sapiens) (UniProt P52333).
T3 sequence (whole entry): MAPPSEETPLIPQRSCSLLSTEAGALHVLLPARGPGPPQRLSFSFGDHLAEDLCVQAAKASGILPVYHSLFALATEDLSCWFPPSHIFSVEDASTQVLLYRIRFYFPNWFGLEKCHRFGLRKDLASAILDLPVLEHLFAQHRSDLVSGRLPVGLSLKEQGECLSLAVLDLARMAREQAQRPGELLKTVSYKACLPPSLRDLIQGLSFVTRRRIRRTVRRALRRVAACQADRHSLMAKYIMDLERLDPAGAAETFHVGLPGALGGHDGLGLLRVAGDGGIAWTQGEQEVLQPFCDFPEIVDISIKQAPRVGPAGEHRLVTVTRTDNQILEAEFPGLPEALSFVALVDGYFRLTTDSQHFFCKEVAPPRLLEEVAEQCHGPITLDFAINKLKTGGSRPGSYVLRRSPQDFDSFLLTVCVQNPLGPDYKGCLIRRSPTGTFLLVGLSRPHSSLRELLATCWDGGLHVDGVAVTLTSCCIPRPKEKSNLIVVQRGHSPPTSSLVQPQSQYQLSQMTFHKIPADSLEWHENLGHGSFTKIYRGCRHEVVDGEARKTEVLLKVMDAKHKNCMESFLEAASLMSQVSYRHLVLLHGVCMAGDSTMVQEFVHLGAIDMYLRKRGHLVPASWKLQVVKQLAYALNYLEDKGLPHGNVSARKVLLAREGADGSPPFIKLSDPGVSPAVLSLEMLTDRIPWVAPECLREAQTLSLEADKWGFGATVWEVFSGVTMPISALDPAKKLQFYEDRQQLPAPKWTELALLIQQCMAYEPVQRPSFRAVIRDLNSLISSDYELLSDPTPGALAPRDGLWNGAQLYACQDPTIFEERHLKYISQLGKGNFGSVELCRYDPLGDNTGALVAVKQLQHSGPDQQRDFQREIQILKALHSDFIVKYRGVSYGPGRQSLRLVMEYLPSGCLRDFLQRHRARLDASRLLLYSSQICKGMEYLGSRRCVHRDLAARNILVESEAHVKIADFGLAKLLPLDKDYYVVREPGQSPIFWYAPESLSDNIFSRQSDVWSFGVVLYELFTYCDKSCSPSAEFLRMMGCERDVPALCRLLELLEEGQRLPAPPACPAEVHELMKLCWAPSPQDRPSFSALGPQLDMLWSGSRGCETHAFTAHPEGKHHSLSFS
The experiment in a line: Inhibition of JAK3 at 10 uM by HTRF assay relative to control. Put shortly:
as §1

The target of assay [11] is Protein-tyrosine kinase 6 (Homo sapiens) (UniProt Q13882). The experiment in a line: Inhibition of Brk at 10 uM by HTRF assay relative to control. Put shortly:
as §1

Sequence of Proto-oncogene tyrosine-protein kinase Src (Homo sapiens) (P12931 2-536 limits assumed): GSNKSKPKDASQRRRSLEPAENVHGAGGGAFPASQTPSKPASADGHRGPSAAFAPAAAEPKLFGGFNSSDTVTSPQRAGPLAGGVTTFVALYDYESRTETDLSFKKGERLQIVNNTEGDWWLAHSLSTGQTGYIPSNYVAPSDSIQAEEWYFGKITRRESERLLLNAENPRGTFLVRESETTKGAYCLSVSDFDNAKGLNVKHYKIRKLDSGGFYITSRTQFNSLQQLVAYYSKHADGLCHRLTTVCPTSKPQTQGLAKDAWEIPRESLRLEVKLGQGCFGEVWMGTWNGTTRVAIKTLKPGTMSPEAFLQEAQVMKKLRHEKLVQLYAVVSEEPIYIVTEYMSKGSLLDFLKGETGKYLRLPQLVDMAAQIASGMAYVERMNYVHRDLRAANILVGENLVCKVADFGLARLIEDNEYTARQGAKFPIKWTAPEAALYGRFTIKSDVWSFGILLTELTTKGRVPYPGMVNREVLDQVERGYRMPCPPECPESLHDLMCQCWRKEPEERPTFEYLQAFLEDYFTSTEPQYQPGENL
Sequence of Vascular endothelial growth factor receptor 1 (Homo sapiens) (P17948 whole entry): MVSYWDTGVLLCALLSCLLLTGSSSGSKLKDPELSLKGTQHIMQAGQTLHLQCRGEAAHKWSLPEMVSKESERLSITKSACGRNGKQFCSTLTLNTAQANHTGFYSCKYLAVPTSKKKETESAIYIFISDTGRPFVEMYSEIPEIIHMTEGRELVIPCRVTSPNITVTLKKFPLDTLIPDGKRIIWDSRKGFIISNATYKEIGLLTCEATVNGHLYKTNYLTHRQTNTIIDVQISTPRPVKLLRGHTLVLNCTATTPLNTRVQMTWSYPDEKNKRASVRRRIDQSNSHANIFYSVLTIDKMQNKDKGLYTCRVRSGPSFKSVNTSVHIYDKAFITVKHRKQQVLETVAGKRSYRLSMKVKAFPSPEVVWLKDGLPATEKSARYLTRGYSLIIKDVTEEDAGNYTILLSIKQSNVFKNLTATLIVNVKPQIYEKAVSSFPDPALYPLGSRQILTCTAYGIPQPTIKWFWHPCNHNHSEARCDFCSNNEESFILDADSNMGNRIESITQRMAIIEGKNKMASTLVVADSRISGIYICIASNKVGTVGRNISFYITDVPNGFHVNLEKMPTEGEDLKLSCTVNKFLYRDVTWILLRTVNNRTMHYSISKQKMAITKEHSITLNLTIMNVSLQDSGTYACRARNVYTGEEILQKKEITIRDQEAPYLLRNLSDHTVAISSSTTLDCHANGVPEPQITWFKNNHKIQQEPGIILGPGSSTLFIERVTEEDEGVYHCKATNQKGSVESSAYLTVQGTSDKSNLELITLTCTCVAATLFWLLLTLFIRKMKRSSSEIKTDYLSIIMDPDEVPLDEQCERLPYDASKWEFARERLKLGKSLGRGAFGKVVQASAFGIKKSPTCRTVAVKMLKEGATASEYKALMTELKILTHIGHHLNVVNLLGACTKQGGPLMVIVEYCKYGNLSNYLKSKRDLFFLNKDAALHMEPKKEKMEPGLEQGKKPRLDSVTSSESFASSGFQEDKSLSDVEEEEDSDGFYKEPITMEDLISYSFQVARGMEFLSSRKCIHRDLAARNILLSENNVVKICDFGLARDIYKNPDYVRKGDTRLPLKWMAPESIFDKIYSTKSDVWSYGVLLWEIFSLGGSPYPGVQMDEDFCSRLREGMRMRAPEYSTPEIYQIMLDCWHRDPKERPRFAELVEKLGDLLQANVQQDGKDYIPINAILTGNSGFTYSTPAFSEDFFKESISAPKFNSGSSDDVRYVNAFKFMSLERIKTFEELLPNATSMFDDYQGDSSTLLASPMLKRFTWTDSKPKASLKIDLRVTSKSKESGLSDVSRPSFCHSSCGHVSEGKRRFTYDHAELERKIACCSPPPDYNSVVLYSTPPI
Sequence of Protein-tyrosine kinase 6 (Homo sapiens) (Q13882 whole entry, looked up): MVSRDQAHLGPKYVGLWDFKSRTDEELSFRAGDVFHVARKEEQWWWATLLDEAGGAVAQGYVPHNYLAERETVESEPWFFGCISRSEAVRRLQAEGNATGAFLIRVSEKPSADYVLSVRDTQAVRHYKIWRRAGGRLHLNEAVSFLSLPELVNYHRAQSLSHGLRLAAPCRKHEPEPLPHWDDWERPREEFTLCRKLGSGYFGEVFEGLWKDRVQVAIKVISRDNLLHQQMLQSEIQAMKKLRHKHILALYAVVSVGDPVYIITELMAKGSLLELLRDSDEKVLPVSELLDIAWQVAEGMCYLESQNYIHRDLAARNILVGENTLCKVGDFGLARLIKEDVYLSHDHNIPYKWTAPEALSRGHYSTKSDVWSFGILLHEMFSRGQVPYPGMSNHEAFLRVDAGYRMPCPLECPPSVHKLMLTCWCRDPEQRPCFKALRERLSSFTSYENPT
Sequence of Mitogen-activated protein kinase 9 (Homo sapiens) (P45984 whole entry, looked up): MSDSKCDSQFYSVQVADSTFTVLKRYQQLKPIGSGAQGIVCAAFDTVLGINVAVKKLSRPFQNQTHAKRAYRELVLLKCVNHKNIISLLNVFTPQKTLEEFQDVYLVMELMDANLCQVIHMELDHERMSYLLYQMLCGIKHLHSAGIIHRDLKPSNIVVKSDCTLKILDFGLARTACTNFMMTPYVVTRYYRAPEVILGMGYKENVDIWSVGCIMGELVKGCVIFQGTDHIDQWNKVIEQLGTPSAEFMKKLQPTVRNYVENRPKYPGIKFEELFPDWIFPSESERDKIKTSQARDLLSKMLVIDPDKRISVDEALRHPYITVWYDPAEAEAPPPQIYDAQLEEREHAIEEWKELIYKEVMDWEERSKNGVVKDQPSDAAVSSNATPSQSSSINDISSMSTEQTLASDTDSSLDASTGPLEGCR
Sequence of Mitogen-activated protein kinase 14 (Homo sapiens) (Q16539 whole entry): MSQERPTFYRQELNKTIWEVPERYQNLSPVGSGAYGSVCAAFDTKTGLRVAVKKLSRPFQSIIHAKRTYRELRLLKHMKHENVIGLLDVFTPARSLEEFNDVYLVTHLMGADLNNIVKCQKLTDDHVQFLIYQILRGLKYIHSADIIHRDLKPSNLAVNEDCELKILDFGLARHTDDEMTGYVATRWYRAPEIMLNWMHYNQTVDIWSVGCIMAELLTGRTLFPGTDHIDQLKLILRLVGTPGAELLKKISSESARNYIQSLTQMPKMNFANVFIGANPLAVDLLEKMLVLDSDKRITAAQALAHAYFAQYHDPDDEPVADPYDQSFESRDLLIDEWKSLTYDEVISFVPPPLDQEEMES

The term inhibition denotes how much of the control response was suppressed. Turning to `CN(C)CC(C)(C)CNC(=O)C1CCN(c2cc(N3CCOCC3)nc(N)n2)CC1`, the inhibition in [1] turned out to be 0%; in [2], 0%; in assay [3], 0%; in assay [4], 2%; in [5] it was 0%; in assay [6], 1%. Further, the inhibition in assay [7] is 8%; in [8] it was 0%; in assay [9] it was 10%; in assay [10] it was 0%; in assay [11], 3%.

With `Cc1cccc(Nc2nccc(Nc3cccc(C(=O)N(C)CCc4ccccn4)c3)n2)c1`, the inhibition in [1] was found to be 66%; in [2], 34%; in assay [3] it was 8%; in assay [4], 2%; in assay [5], 3%; in assay [6] it was 37%. The inhibition in assay [7] came to 28%; in [8], 0%; in assay [9], 64%; in assay [10], 50%; in assay [11] it was 36%.

For `O=C(NCc1ccncc1)c1cccc(Nc2cc(Nc3cccc(Br)c3)ncn2)c1`, the inhibition turned out to be 0% in [1]; 32% in assay [2]; 100% in assay [3]; 0% in assay [4]; 37% in [5]; 38% in assay [6]. The inhibition worked out at 15% in assay [7]; 0% in [8]; 30% in assay [9]; 0% in [10]; 10% in assay [11].

As for `Cc1cccc(Oc2ccnc(N3CCN(C(=O)c4c(C)noc4C)CC3)n2)c1`, the inhibition is 0% in [1]; 7% in assay [2]; 0% in assay [3]; 7% in assay [4]; 0% in assay [5]; 6% in [6]. The inhibition in assay [7] stood at 2%; in [8] it was 0%; in assay [9] it was 0%; in [10] it was 0%; in assay [11], 2%.

Regarding `COc1cccc(Nc2cc(Nc3cccc(C(=O)NCCCn4ccnc4)c3)nc(N)n2)c1`, the inhibition was found to be 0% in [1]; 4% in assay [2]; 91% in [3]; 17% in [4]; 11% in assay [5]; 32% in assay [6]. The inhibition in assay [7] came to 2%; in assay [8], 0%; in assay [9] it was 10%; in assay [10] it was 11%; in [11] it was 16%.

For `O=C(NCc1cccnc1)c1cccc(-c2ccc(Nc3ccc4ncsc4c3)nn2)c1`, the inhibition in assay [1] came out at 73%; in assay [2], 43%; in assay [3] it was 27%; in assay [4] it was 5%; in [5], 0%; in assay [6] it was 51%. Also, the inhibition in assay [7] came out at 0%; in assay [8] it was 0%; in [9], 11%; in assay [10], 41%; in assay [11], 48%.

As to `Cc1cccc(CN2CCN(c3cc(N(C)c4cccc(C)c4)ncn3)CC2)c1`, the inhibition came to 0% in [1]; 0% in assay [2]; 0% in [3]; 2% in [4]; 1% in [5]; 5% in [6]. For the same molecule, the inhibition in [7] is 0%; in assay [8], 0%; in assay [9], 8%; in assay [10] it was 6%; in [11], 7%.

As to `Nc1nc(N2CCOCC2)cc(N2CCC(C(=O)NCCc3ccc(O)cc3)CC2)n1`, the inhibition in assay [1] was found to be 0%; in assay [2], 0%; in assay [3], 0%; in assay [4], 0%; in assay [5], 8%; in assay [6] it was 3%. Besides, the inhibition in [7] came out at 5%; in [8] it was 0%; in [9] it was 2%; in assay [10], 0%; in assay [11], 0%.

With `O=C(c1nc(SCc2ccc(Cl)cc2)n2ccccc12)N1CCN(c2ncnc3c2CN(Cc2ccccc2)CC3)CC1`, the inhibition in assay [1] is 0%; in assay [2], 0%; in assay [3], 0%; in assay [4], 0%; in assay [5] it was 5%; in assay [6], 1%. For the same molecule, the inhibition in assay [7] is 0%; in [8], 0%; in assay [9], 0%; in assay [10] it was 3%; in assay [11], 9%.

Take `Cc1cccc(Nc2nccc(Nc3cccc(C(=O)NCc4ccc(N(C)C)cc4)c3)n2)c1`: the inhibition in assay [1] came out at 0%; in assay [2] it was 0%; in assay [3], 0%; in assay [4], 0%; in assay [5] it was 0%; in [6] it was 4%. The inhibition amounted to 1% in assay [7]; 0% in assay [8]; 8% in [9]; 6% in assay [10]; 33% in [11].

For the molecule `CN(CCc1ccccn1)C(=O)[C@@H]1CCCN1c1nccc(Nc2ccccc2)n1`, the inhibition was found to be 0% in assay [1]; 0% in assay [2]; 0% in assay [3]; 2% in [4]; 0% in assay [5]; 2% in assay [6]. In addition, the inhibition was determined as 5% in assay [7]; 0% in assay [8]; 0% in assay [9]; 0% in [10]; 0% in assay [11].

For `CN(CCCn1ccnc1)C(=O)[C@@H]1CCCN1c1nccc(Nc2ccccc2)n1`, the inhibition in assay [1] came out at 0%; in assay [2], 4%; in assay [3], 5%; in [4] it was 1%; in [5] it was 1%; in [6] it was 6%. For the same molecule, the inhibition in assay [7] came to 24%; in [8], 0%; in assay [9], 8%; in [10], 0%; in assay [11], 4%.

As for `CN(CCc1ccccn1)C(=O)c1cccc(Nc2nccc(Nc3ccc4ncsc4c3)n2)c1`, the inhibition in [1] was found to be 34%; in [2], 72%; in assay [3], 23%; in assay [4], 1%; in [5] it was 19%; in assay [6], 53%. Besides, the inhibition in assay [7] was 12%; in assay [8], 0%; in assay [9] it was 69%; in [10] it was 28%; in assay [11], 78%.
